Assay results: ChEMBL document CHEMBL1125474, “Comparative molecular field analysis of anticoccidial triazines” (J Med Chem, 1992)

Test system: Eimeria tenella
Experiment: Minimum effective concentration for anti-coccidial activity against […] coccidian parasite Eimeria tenella in chicks expressed as mmol/kg of feed
Assay type: functional
Outline: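 Chicks kept on feed containing test drug, then challenged with *Eimeria tenella* oocysts. Activity is scored as the degree of lesion control in the ceca of treated, challenged birds. The lowest feed concentration that controls lesions is taken as the MEC. Values are usually reproducible within one 2-fold dilution (±0.3 in log(1/MEC)).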

First: O=c1cnn(-c2ccc(S(=O)(=O)N3CCOCC3)c(Cl)c2)c(=O)[nH]1
Second: O=c1cnn(-c2ccc(S(=O)(=O)N3CCCCC3)c(Cl)c2)c(=O)[nH]1
The “Log 1/MEC” value of the first is higher: 1.09 for the first, 0.17 for the second.

Compared with `Cc1cc(-n2ncc(=O)[nH]c2=O)cc(Cl)c1S(=O)(=O)N(C)C`, `CS(=O)(=O)c1c(Cl)cc(-n2ncc(=O)[nH]c2=O)cc1Cl` is lower in “Log 1/MEC” value: 0.76 for the first, 0.13 for the second.

Compared with `Cc1cc(-n2ncc(=O)[nH]c2=O)cc(C)c1S(=O)(=O)N1CCOCC1`, `O=c1cnn(-c2cc(Cl)c(S(=O)(=O)N3CCOCC3)c(Cl)c2)c(=O)[nH]1` is lower in “Log 1/MEC” value: 1.39 for the first, 1.13 for the second.

First: O=c1cnn(-c2cccc(Cl)c2)c(=O)[nH]1
Second: N#Cc1cccc(-n2ncc(=O)[nH]c2=O)c1
The “Log 1/MEC” value of the first is lower: 0.25 for the first, 0.85 for the second.

Going from `O=c1cnn(-c2ccc(S(=O)(=O)N3CCC(O)CC3)c(Cl)c2)c(=O)[nH]1` to `Cc1cc(-n2ncc(=O)[nH]c2=O)cc(Cl)c1S(=O)(=O)N1CCSCC1`, the “Log 1/MEC” value rises from -0.11 to 0.53.

Compared with `Cc1cc(C)cc(-n2ncc(=O)[nH]c2=O)c1`, `Cc1cc(Cl)cc(-n2ncc(=O)[nH]c2=O)c1` is higher in “Log 1/MEC” value: 0.86 for the first, 1.2 for the second.

Going from `O=c1cnn(-c2ccc(S(=O)(=O)c3ccc(Cl)cc3)cc2)c(=O)[nH]1` to `O=c1cnn(-c2ccc(S(=O)(=O)c3ccc(Br)cc3)cc2)c(=O)[nH]1`, the “Log 1/MEC” value falls from 1.96 to 1.71.

`Cc1cc(-n2ncc(=O)[nH]c2=O)cc(Cl)c1Sc1ccc(Cl)cc1` and `O=c1cnn(-c2cc(Cl)c(Sc3ccc(Cl)cc3)c(Cl)c2)c(=O)[nH]1` are within 0.2 log units of each other in “Log 1/MEC” value: 3.28 for the first, 3.3 for the second.

First: CCc1cc(-n2ncc(=O)[nH]c2=O)cc(C)c1Sc1ccc(Cl)cc1
Second: Cc1cc(-n2ncc(=O)[nH]c2=O)cc(C)c1Sc1ccc(Cl)cc1 [TIAZURIL]
The “Log 1/MEC” value of the first is lower: 0.79 for the first, 2.86 for the second.

Going from `COc1c(Cl)cc(-n2ncc(=O)[nH]c2=O)cc1Cl` to `O=c1cnn(-c2ccc(Cl)c(Cl)c2)c(=O)[nH]1`, the “Log 1/MEC” value rises from 0.06 to 0.63.

Going from `O=c1cnn(-c2cc(Cl)c(S(=O)(=O)c3ccc(Cl)cc3)c(Cl)c2)c(=O)[nH]1` to `Cc1cc(-n2ncc(=O)[nH]c2=O)cc(Cl)c1S(=O)(=O)c1ccc(Cl)cc1`, the “Log 1/MEC” value falls from 2.94 to 1.71.

Compared with `O=c1cnn(-c2cc(Cl)cc(Cl)c2)c(=O)[nH]1`, `O=c1cnn(-c2cc(I)cc(I)c2)c(=O)[nH]1` is lower in “Log 1/MEC” value: 1.81 for the first, 1.17 for the second.

`O=c1cnn(-c2ccccc2)c(=O)[nH]1` and `O=c1cnn(-c2ccc(Oc3ccccc3)cc2)c(=O)[nH]1` are within 0.2 log units of each other in “Log 1/MEC” value: -0.42 for the first, -0.25 for the second.

Compared with `O=c1cnn(-c2ccc(Sc3ccc(Cl)cc3)c(Cl)c2)c(=O)[nH]1`, `CC(C)(C)c1ccc(Sc2ccc(-n3ncc(=O)[nH]c3=O)cc2Cl)cc1` is lower in “Log 1/MEC” value: 2.26 for the first, 0.51 for the second.

Compared with `O=c1cnn(-c2ccc(S(=O)(=O)c3ccc(Cl)cc3)c(Cl)c2)c(=O)[nH]1`, `O=c1cnn(-c2ccc(Cc3ccc(Cl)cc3)c(Cl)c2)c(=O)[nH]1` is lower in “Log 1/MEC” value: 2.3 for the first, 1.64 for the second.

Going from `Cc1cc(-n2ncc(=O)[nH]c2=O)cc(C)c1S(=O)(=O)c1ccc(Cl)cc1` to `Cc1cc(-n2ncc(=O)[nH]c2=O)cc(C)c1C(=O)c1ccc(Cl)cc1`, the “Log 1/MEC” value falls from 2.59 to 1.38.

First: Cc1cc(-n2ncc(=O)[nH]c2=O)cc(C)c1[S+]([O-])c1ccc(Cl)cc1 (stereo not drawn)
Second: Cc1cc(-n2ncc(=O)[nH]c2=O)cc(Cl)c1Oc1ccc(Cl)cc1
The “Log 1/MEC” value of the first is higher: 2.58 for the first, 1.98 for the second.

First: O=c1cnn(-c2ccc(S(=O)(=O)c3ccccc3)cc2)c(=O)[nH]1
Second: CS(=O)(=O)c1ccc(-n2ncc(=O)[nH]c2=O)cc1
The “Log 1/MEC” value of the first is higher: 1.04 for the first, -0.27 for the second.

Going from `O=C(c1ccc(Cl)cc1)c1c(Cl)cc(-n2ncc(=O)[nH]c2=O)cc1Cl` to `O=c1cnn(-c2cc(Cl)c(Cc3ccc(Cl)cc3)c(Cl)c2)c(=O)[nH]1`, the “Log 1/MEC” value rises from 2.9 to 3.18.

First: O=c1cnn(-c2ccc([N+](=O)[O-])cc2)c(=O)[nH]1
Second: O=c1cnn(-c2cccc(C(F)(F)F)c2)c(=O)[nH]1
The “Log 1/MEC” value of the first is lower: -0.03 for the first, 0.93 for the second.

First: O=c1cnn(-c2ccc(Oc3ccc(I)cc3)c(Cl)c2)c(=O)[nH]1
Second: CSc1ccc(Oc2ccc(-n3ncc(=O)[nH]c3=O)cc2Cl)cc1
The “Log 1/MEC” value of the first is lower: 1.77 for the first, 1.98 for the second.

Compared with `CSc1ccc(Oc2ccc(-n3ncc(=O)[nH]c3=O)cc2C)cc1`, `Cc1cc(-n2ncc(=O)[nH]c2=O)ccc1Oc1ccc(Br)cc1` is lower in “Log 1/MEC” value: 2.23 for the first, 1.7 for the second.

First: CC(=O)c1ccc(Sc2c(C)cc(-n3ncc(=O)[nH]c3=O)cc2Cl)cc1
Second: CC(=O)c1ccc(Oc2c(C)cc(-n3ncc(=O)[nH]c3=O)cc2Cl)cc1
The “Log 1/MEC” value of the first is higher: 3.19 for the first, 2.27 for the second.

Going from `O=c1cnn(-c2ccc(Oc3ccc4cc(Br)ccc4c3)c(Cl)c2)c(=O)[nH]1` to `Cc1cc(-n2ncc(=O)[nH]c2=O)ccc1Oc1ccc(Cl)cc1`, the “Log 1/MEC” value falls from 1.77 to 0.74.

Compared with `O=c1cnn(-c2ccc(Sc3ccc4ccccc4c3)c(Cl)c2)c(=O)[nH]1`, `O=c1cnn(-c2ccc(C(O)c3ccc(Cl)cc3)c(Cl)c2)c(=O)[nH]1` (stereo not drawn) is higher in “Log 1/MEC” value: 0.48 for the first, 2.26 for the second.

`CSc1ccc(Oc2c(C)cc(-n3ncc(=O)[nH]c3=O)cc2C)cc1` and `CSc1ccc(Oc2c(C)cc(-n3ncc(=O)[nH]c3=O)cc2C)cc1C` are within 0.2 log units of each other in “Log 1/MEC” value: 2.25 for the first, 2.27 for the second.

Going from `COc1cc(-n2ncc(=O)[nH]c2=O)cc(OC)c1OC` to `COc1cc(OC)cc(-n2ncc(=O)[nH]c2=O)c1`, the “Log 1/MEC” value rises from -0.55 to -0.3.

`Cc1cc(-n2ncc(=O)[nH]c2=O)ccc1Oc1ccc(Cl)cc1Cl` and `O=c1cnn(-c2ccc(Oc3ccc(Cl)cc3Cl)c(Cl)c2)c(=O)[nH]1` are within 0.2 log units of each other in “Log 1/MEC” value: 1.69 for the first, 1.71 for the second.

Compared with `Cc1cc(-n2ncc(=O)[nH]c2=O)ccc1Oc1ccc(S(C)(=O)=O)cc1`, `Cc1cc(-n2ncc(=O)[nH]c2=O)cc(Cl)c1Oc1ccc(C(C)O)cc1` (stereo not drawn) is higher in “Log 1/MEC” value: 1.97 for the first, 2.27 for the second.

Going from `CCN(C)S(=O)(=O)c1ccc(Oc2c(C)cc(-n3ncc(=O)[nH]c3=O)cc2Cl)c(Cl)c1` to `Cc1cc(-n2ncc(=O)[nH]c2=O)cc(Cl)c1Oc1ccc(S(=O)(=O)NC2CC2)cc1Cl`, the “Log 1/MEC” value falls from 2.11 to 1.51.

`O=c1cnn(-c2ccc(F)c(C(F)(F)F)c2)c(=O)[nH]1` and `O=c1cnn(-c2ccc(Br)c(C(F)(F)F)c2)c(=O)[nH]1` are within 0.2 log units of each other in “Log 1/MEC” value: 1.26 for the first, 1.35 for the second.

`Cc1cc(-n2ncc(=O)[nH]c2=O)ccc1C(O)c1ccccc1` (stereo not drawn) and `O=C1c2ccccc2CSc2cc(-n3ncc(=O)[nH]c3=O)ccc21` are within 0.2 log units of each other in “Log 1/MEC” value: 1.01 for the first, 1.04 for the second.

Going from `C[C@@](C#N)(c1ccc(Cl)cc1)c1c(Cl)cc(-n2ncc(=O)[nH]c2=O)cc1Cl` to `N#C[C@H](c1ccc(Cl)cc1)c1c(Cl)cc(-n2ncc(=O)[nH]c2=O)cc1Cl`, the “Log 1/MEC” value rises from 2.62 to 3.61.

First: O=c1cnn(-c2ccc(Cl)c(C(F)(F)F)c2)c(=O)[nH]1
Second: N#CC(c1ccc(Cl)cc1)c1c(Cl)cc(-n2ncc(=O)[nH]c2=O)cc1Cl (stereo not drawn) [DICLAZURIL]
The “Log 1/MEC” value of the first is lower: 1.56 for the first, 3.61 for the second.
